{
  "source": "paper PMC5024769",
  "about": "(Drug Design, Development and Therapy, 2016)",
  "key": {"[1]": {"test": "In vitro stability in rat plasma", "type": "in vitro ADME", "conditions": "60 minutes incubation with rat plasma", "in_short": "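Rat plasma was separated by centrifugation and diluted with pH 7.4 phosphate buffer to 80% final. Test compound (20 µM final) was incubated at 37°C for 60 min with agitation, then quenched with MeOH plus CH3CN. Analysis was by HPLC-UV at 254 nm, with acetonitrile–water gradient, mobile phase pH 7.0 (NH4OH) and methyl biphenyl-4-carboxylate internal standard (20 µM). Three independent experiments in duplicate.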"}, "[2]": {"tested_on": "diabetic rats (Rattus norvegicus)", "test": "Blood glucose after a single dose in diabetes model induced by STZ", "type": "in vivo", "conditions": "for Blood glucose after single dose / Hypoglycemic activity (in words) / Blood glucose before single dose: STZ diabetic rats; for Blood glucose after single dose / Hypoglycemic activity (in words): 20 mg·kg−1 ip, single dose; for Blood glucose before single dose: value before treatment (time control)", "in_short": "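Diabetes was induced in rats by single iv STZ (60 mg·kg−1 in citrate buffer, pH 4.5). After 4 weeks, male Wistar rats (180–220 g) with glycemia >300 mg/dL were used. Groups were non-diabetic, diabetic plus DMSO vehicle, and diabetic plus test compound (single 20 mg·kg−1 ip dose). Plasma glucose was read by glucometer at 0, 30, 60, 120 and 180 min. n=7/group; mean ± SEM; Student's t-test versus time control.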"}, "[3]": {"tested_on": "diabetic rats (Rattus norvegicus)", "test": "Blood glucose during 7 days' treatment of STZ diabetic rats", "type": "in vivo", "conditions": "50 mg/kg once a day for 7 days", "in_short": "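Male Wistar rats (180–220 g) were made diabetic by single iv STZ (60 mg·kg−1, citrate buffer pH 4.5); after 4 weeks, those with glycemia >300 mg/dL were used. They received test compound 50 mg·kg−1 ip once daily for 7 days, with DMSO as vehicle. Plasma glucose was measured before treatment and on days 3 and 7.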"}, "[4]": {"tested_on": "diabetic rats (Rattus norvegicus)", "test": "Thermal hyperalgesia", "type": "in vivo", "conditions": "STZ diabetic rats", "in_short": "(§1)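 Male Wistar rats (180–220 g) were made diabetic by single iv STZ 60 mg·kg−1 (glycemia >300 mg/dL). Thermal hyperalgesia was scored as paw withdrawal latency to radiant heat on the hind paw (plantar meter). Mechanical allodynia was scored as paw withdrawal threshold to pressure (digital analgesiometer). Readings were taken before and 4 weeks after induction, then 3 and 7 days into daily test compound 50 mg·kg−1 ip (DMSO vehicle). n=5/group; mean ± SEM; two-way ANOVA.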"}, "[5]": {"tested_on": "diabetic rats (Rattus norvegicus)", "test": "Mechanical allodynia", "type": "in vivo", "conditions": "STZ diabetic rats", "in_short": "as §1"}, "PPARγ [6]": {"target": "T1, PPARγ (Homo sapiens, UniProt P37231)", "T1 sequence (P37231 1-505)": "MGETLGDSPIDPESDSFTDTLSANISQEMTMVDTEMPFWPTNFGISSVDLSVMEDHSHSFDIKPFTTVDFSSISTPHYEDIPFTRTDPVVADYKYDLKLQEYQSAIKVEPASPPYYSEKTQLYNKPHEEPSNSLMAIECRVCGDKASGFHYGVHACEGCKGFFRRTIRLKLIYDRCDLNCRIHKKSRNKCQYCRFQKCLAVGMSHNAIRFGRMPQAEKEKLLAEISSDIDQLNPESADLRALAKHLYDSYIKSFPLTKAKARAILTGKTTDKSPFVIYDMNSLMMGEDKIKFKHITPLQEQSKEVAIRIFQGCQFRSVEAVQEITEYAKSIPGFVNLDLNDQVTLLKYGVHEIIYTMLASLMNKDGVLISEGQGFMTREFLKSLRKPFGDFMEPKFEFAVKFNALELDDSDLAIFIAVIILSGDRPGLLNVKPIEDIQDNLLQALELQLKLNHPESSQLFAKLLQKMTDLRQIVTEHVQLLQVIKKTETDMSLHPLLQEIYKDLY", "conditions": "cited from earlier work"}, "[7]": {"tested_on": "diabetic neuropathic pain model induced by STZ in rats", "conditions": "cited from earlier work"}, "[8]": {"test": "In vitro chemical stability in buffer at pH 2.0 and pH 7.4", "type": "physicochemical", "conditions": "pH 2.0, 20 µM, 37°C", "in_short": "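DMSO stocks (5–10 mM) were diluted into pH 2 buffer (0.2 M KCl/0.2 M HCl) or pH 7.4 dibasic phosphate buffer, giving 20 µM test compound. Samples were held in a 37°C water bath with vigorous stirring for 0, 30, 60 and 120 min. Acid samples were then neutralised with pH 8.4 phosphate buffer. % remaining = peak area at each time / area at 0 min × 100. At least two experiments in triplicate.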"}, "PPARγ [9]": {"target": "T1, PPARγ", "test": "PPARγ binding assay performed by CEREP", "conditions": "single concentration 30 µM, rosiglitazone as positive control"}},
  "note": "Entries after “also recorded” stand apart in the source; their conditions may differ.",
  "data": [
    {"smiles": "COC(=O)c1ccc(/C=N/NS(=O)(=O)c2ccc(OC)c(OC)c2)cc1", "note": "[Compound 7, (E)-methyl 4-((2-(3,4-dimethoxyphenylsulfonyl)hydrazono)methyl)benzoate]", "values": [
      {"measurement": "Plasma stability (in words)", "setting": "[1]", "value": "unstable"},
      {"measurement": "Blood glucose after single dose", "setting": "[2]", "value": "182.2 ± 22.7", "unit": "mg/dL"},
      {"measurement": "Hypoglycemic activity (in words)", "setting": "[2]", "value": "showed hypoglycemic activity"},
      {"measurement": "Blood glucose before single dose", "setting": "[2]", "value": "384.0 ± 41.9", "unit": "mg/dL"},
      {"measurement": "Hypoglycemic activity (in words)", "setting": "[3]", "value": "promoted hypoglycemic activity only after 7 days of treatment"},
      {"measurement": "Paw withdrawal latency (PWL), after 3 days of treatment", "setting": "[4]; 50 mg·kg−1 ip", "value": "12.2 ± 0.9", "unit": "s"},
      {"measurement": "Paw withdrawal latency (PWL), after 7 days of treatment", "setting": "[4]; 50 mg·kg−1 ip", "value": "13.3 ± 0.2", "unit": "s"},
      {"measurement": "Paw withdrawal latency (PWL), before treatment", "setting": "[4]; four weeks after induction", "value": "8.5 ± 0.2", "unit": "s"},
      {"measurement": "Effect on diabetic neuropathic pain (in words)", "setting": "[4]; long-term administration, 50 mg·kg−1 ip", "value": "reduced diabetic neuropathic pain"},
      {"measurement": "Paw withdrawal threshold (PWT), after treatment", "setting": "[5]; 50 mg·kg−1 ip, long-term administration", "value": "36.7 ± 0.9", "unit": "g"},
      {"measurement": "Paw withdrawal threshold (PWT), before treatment", "setting": "[5]; four weeks after induction", "value": "24.0 ± 1.4", "unit": "g"}
    ]},
    {"smiles": "COC(=O)c1ccc(/C=N/N(C)S(=O)(=O)c2ccc(OC)c(OC)c2)cc1", "note": "[Compound 6, (E)-methyl 4-((2-(3,4-dimethoxyphenylsulfonyl)-2-methylhydrazono)methyl)benzoate]", "values": [
      {"measurement": "Plasma stability (in words)", "setting": "[1]", "value": "unstable"},
      {"measurement": "Blood glucose after single dose", "setting": "[2]", "value": "255.3 ± 42.2", "unit": "mg/dL"},
      {"measurement": "Hypoglycemic activity (in words)", "setting": "[2]", "value": "showed hypoglycemic activity"},
      {"measurement": "Blood glucose before single dose", "setting": "[2]", "value": "397.1 ± 38.2", "unit": "mg/dL"}
    ]},
    {"smiles": "COc1ccc(S(=O)(=O)N(C)/N=C/c2ccc(C#N)cc2)cc1OC", "note": "[Compound 9, (E)-N′-(4-cyanobenzylidene)-3,4-dimethoxy-N-methylbenzene-sulfonohydrazide]", "values": [
      {"measurement": "Plasma stability (in words)", "setting": "[1]", "value": "very stable; also recorded: high chemical and plasma stability"},
      {"measurement": "Hypoglycemic activity (in words)", "setting": "[2]", "value": "did not reduce hyperglycemia"},
      {"measurement": "PPARγ activity as described earlier", "setting": "PPARγ [6]", "value": "partial agonist of PPARγ"},
      {"measurement": "Glucose levels after 7 days", "setting": "[7]; 50 mg/kg for 7 days, vehicle 410.0±58.0 mg/dL", "value": "242.4 ± 55.3", "unit": "mg/dL"},
      {"measurement": "Antinociceptive activity", "setting": "[7]; diabetic neuropathic pain model induced by STZ in rats", "value": "antinociceptive agent"}
    ]},
    {"smiles": "COc1ccc(S(=O)(=O)N/N=C/c2cccc(C(=O)O)c2)cc1OC", "note": "[Compound 4, (E)-3-((2-(3,4-dimethoxyphenylsulfonyl) hydrazono)methyl)benzoic acid]", "values": [
      {"measurement": "Plasma stability (in words)", "setting": "[1]", "value": "very stable"}
    ]},
    {"smiles": "COC(=O)c1cccc(/C=N/N(C)S(=O)(=O)c2ccc(OC)c(OC)c2)c1", "note": "[Compound 5, (E)-methyl 3-((2-(3,4-dimethoxyphenylsulfonyl)-2-methylhydrazono)methyl)benzoate]", "values": [
      {"measurement": "Plasma stability (in words)", "setting": "[1]", "value": "very stable"},
      {"measurement": "Solubility in DMSO", "setting": "[2]; dosing vehicle DMSO", "value": "partially insoluble in DMSO"}
    ]},
    {"smiles": "COc1ccc(S(=O)(=O)N/N=C/c2ccc(C#N)cc2)cc1OC", "note": "[Compound 8, (E)-N′-(4-cyanobenzylidene)-3,4-dimethoxybenzenesulfonohydrazide]", "values": [
      {"measurement": "Chemical stability", "setting": "[8]", "value": "unstable"},
      {"measurement": "Plasma stability (in words)", "setting": "[1]", "value": "unstable"}
    ]},
    {"smiles": "COc1ccc(S(=O)(=O)N/N=C/c2ccc(C(=O)O)cc2)cc1OC", "note": "[Compound 10, (E)-4-((2-(3,4-dimethoxyphenylsulfonyl) hydrazono)methyl)benzoic acid]", "values": [
      {"measurement": "Inhibition of control specific binding to PPARγ", "setting": "PPARγ [9]", "value": "unable to bind to PPARγ"}
    ]}
  ]
}
